Numbered stars: 1 amine (or outer) side, 2 acyl side, 3 side chain; on linkers, the order of the positions; unused ones are H or OH. Bridge positions count the residues as written; N and C are the ends. Square brackets hold non-standard residues; d marks the D form. Peptide text beside a SMILES is read from it. NGly(3-aminopropyl) = O=C(CN(CCCN[*:3])[*:1])[*:2]; N(2-Aminoethyl)Gly = O=C(CN(CCN[*:3])[*:1])[*:2]; Adipoyl = O=C(CCCCC(=O)[*:2])[*:1]; Suc = O=C(CCC(=O)[*:2])[*:1]
What was measured:
[1] = Permeability across human Caco-2 cells; format: ADME, cell-based
Summary of the method: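 Caco-2 cells (passage 60–66) were seeded on 0.4 µm polycarbonate inserts and used 21–23 days later at stable TEER (300–500 Ωcm²). After 30 min buffer pre-incubation at 37 °C with shaking, compound was added apically.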

[2] = target: Melanocyte-stimulating hormone receptor (Mus musculus, UniProt Q01727); experiment: Agonist activity at mouse MC1R expressed in HEK293 cells; format: functional, cell-based
Sequence of Melanocyte-stimulating hormone receptor (Q01727 whole entry): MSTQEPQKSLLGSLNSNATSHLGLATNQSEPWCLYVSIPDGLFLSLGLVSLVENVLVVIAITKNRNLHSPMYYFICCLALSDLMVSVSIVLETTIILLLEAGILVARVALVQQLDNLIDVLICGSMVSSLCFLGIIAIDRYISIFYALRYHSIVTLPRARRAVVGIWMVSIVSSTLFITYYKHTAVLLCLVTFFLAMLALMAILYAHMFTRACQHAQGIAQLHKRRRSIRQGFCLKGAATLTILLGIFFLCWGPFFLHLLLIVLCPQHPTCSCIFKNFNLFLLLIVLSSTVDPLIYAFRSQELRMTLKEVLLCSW
Summary of the method: (§1)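 HEK-293 cells stably expressing each melanocortin receptor were transfected with a CRE/β-galactosidase reporter. At 48 h post-transfection, cells were stimulated for 6 h with peptide (10^-4 to 10^-12 M) or 10^-4 M forskolin in DMEM containing 0.1 mg/mL BSA and 0.1 mM IBMX. Lysates were read with ONPG at OD 405 and normalized to protein (OD 595) and to forskolin response. Efficacy is expressed relative to NDP-MSH maximal stimulation.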

[3] = target: Melanocortin receptor 3 (Mus musculus) (UniProt P33033); experiment: Stimulation of mouse MC3R expressed in HEK293 cells relative to NDP-MSH; format: cell-based; summary of the method: as §1
Sequence of Melanocortin receptor 3 (Mus musculus) (P33033 whole entry): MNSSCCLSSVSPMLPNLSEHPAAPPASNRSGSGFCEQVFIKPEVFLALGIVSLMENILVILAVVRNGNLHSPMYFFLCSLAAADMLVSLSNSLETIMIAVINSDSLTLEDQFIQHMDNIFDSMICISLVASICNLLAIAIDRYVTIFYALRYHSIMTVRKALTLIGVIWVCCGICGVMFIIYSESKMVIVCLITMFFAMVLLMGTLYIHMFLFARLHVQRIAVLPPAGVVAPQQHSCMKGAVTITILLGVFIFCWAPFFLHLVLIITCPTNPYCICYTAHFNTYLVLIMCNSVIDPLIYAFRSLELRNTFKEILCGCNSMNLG

[4] = target: Melanocortin receptor 5 (Mus musculus, UniProt P41149); experiment: Agonist activity at mouse MC5R expressed in HEK293 cells; format: functional, cell-based; summary of the method: as §1
Sequence of Melanocortin receptor 5 (P41149 whole entry): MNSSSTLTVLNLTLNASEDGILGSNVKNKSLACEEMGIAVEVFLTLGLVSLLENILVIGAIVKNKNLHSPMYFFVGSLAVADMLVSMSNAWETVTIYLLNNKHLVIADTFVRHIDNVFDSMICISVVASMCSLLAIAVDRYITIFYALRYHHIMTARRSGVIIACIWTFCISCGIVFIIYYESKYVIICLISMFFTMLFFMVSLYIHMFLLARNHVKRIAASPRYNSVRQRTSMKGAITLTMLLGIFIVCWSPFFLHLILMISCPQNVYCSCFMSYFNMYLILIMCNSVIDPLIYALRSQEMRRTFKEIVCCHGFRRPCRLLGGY

[5] = target: Melanocortin receptor 5 (Mus musculus) (UniProt P41149); experiment: Stimulation of mouse MC5R expressed in HEK293 cells relative to NDP-MSH; format: cell-based; summary of the method: as §1
Sequence of Melanocortin receptor 5 (Mus musculus) (P41149 whole entry): as above

[6] = target: Melanocortin receptor 3 (Mus musculus, UniProt P33033); experiment: Agonist activity at mouse MC3R expressed in HEK293 cells; format: functional, cell-based; summary of the method: as §1
Sequence of Melanocortin receptor 3 (P33033 whole entry): as the sequence (P33033 whole entry) above

[7] = target: Melanocyte-stimulating hormone receptor (Mus musculus) (UniProt Q01727); experiment: Stimulation of mouse MC1R expressed in HEK293 cells relative to NDP-MSH; format: cell-based; summary of the method: as §1
Sequence of Melanocyte-stimulating hormone receptor (Mus musculus) (Q01727 whole entry, looked up): as the sequence (Q01727 whole entry) above

[8] = target: Melanocortin receptor 4 (Mus musculus, UniProt P56450); experiment: Agonist activity at mouse MC4R expressed in HEK293 cells; format: functional, cell-based; summary of the method: as §1
Sequence of Melanocortin receptor 4 (Mus musculus, UniProt P56450) (P56450 whole entry): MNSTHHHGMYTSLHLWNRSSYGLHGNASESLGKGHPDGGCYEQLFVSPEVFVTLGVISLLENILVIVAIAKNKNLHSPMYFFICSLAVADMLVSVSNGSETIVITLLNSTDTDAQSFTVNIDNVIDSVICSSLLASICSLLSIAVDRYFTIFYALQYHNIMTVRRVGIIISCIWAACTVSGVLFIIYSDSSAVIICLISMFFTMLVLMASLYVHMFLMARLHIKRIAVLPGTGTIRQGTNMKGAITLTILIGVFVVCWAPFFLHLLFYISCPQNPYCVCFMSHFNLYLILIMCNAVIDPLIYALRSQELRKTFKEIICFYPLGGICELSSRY

[9] = target: Melanocortin receptor 4 (Mus musculus) (UniProt P56450); experiment: Stimulation of mouse MC4R expressed in HEK293 cells relative to NDP-MSH; format: cell-based; summary of the method: as §1
Sequence of Melanocortin receptor 4 (Mus musculus) (P56450 whole entry): as above

[10] = target: Melanocortin receptor 4 (Homo sapiens, UniProt P32245); experiment: Displacement of [125I]NDP-alpha-MSH from MC4R
Sequence of Melanocortin receptor 4 (Homo sapiens, UniProt P32245) (P32245 whole entry): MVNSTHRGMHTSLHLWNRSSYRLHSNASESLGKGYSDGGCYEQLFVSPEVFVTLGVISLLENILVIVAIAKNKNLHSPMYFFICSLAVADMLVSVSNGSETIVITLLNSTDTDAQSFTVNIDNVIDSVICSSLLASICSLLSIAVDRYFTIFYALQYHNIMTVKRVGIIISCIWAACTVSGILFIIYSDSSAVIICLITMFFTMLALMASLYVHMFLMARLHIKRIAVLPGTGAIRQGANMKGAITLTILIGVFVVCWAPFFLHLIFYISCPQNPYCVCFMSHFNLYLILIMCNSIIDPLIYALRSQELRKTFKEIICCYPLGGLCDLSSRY

[11] = Tmax in Wistar rat plasma at 1 mg/kg, iv; format: ADME, organism-based; parameters: dose 1 mg/kg, route intravenous
Summary of the method: (§2)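 Conscious male Wistar rats with a jugular vein cannula implanted 24 h beforehand received peptide dissolved in water, as an iv bolus of 1 mg/kg (n = 5) or orally at 10 mg/kg (n = 2). Heparinized blood was sampled at several times up to 24 h. Plasma was separated at 4 °C, stored at -70 °C and analysed by HPLC-MS. Parameters came from noncompartmental analysis.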

[12] = Biodistribution in rat brain at 10 mg/kg, po after 8 hrs; format: ADME, organism-based; parameters: dose 10 mg/kg, route oral; settings: read-out: Drug uptake
Summary of the method: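 Rats were dosed at 10 mg/kg, iv or po. Brain was collected 8 h after dosing and extracted by a single protein precipitation (90% acetonitrile/10% formic acid, then 50 mM ammonium formate). Peptide was quantified by validated LC-MS/MS and expressed as […] tissue.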

[13] = Half life in Wistar rat plasma at 1 mg/kg, iv and 10 mg/kg, po; format: ADME, organism-based; summary of the method: as §2
[14] = AUC in Wistar rat plasma at 1 mg/kg, iv and 10 mg/kg, po; format: ADME, organism-based; summary of the method: as §2
[15] = Cmax in Wistar rat plasma at 1 mg/kg, iv; format: ADME, organism-based; parameters: dose 1 mg/kg, route intravenous; summary of the method: as §2
[16] = Volume of distribution at steady state in Wistar rat plasma at 1 mg/kg, iv and 10 mg/kg, po; format: ADME, organism-based; settings: read-out: Vdss; summary of the method: as §2
[17] = test system: Mus musculus; experiment: Reduction of food consumption in ICR:Hsd (CD1) mouse at 0.5 mg/kg, po after 1 hr relative to control; format: functional; parameters: scale not given: the % may be the effect or the level left
Summary of the method: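 Male ICR:Hsd (CD-1) mice, 7–8 weeks old and individually caged, were fasted 16 h and then gavaged once (5 mL/kg) with peptide at 100 µg/ml or with water vehicle (n = 24). Fixed food portions were given immediately and reweighed at 1, 2, 3, 4 and 5 h. Results are mean ± SEM, analysed by RM ANOVA with Tukey's test.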

[18] = Tmax in Wistar rat plasma at 10 mg/kg, po; format: ADME, organism-based; parameters: dose 10 mg/kg, route oral; summary of the method: as §2
[19] = test system: Rattus norvegicus; experiment: Bioavailability in Wistar rat plasma at 1 mg/kg, iv and 10 mg/kg, po; format: ADME, organism-based; settings: in vivo; summary of the method: as §2
[20] = Cmax in Wistar rat plasma at 10 mg/kg, po; format: ADME, organism-based; parameters: dose 10 mg/kg, route oral; summary of the method: as §2
[21] = Elimination half life in rat; format: ADME, tissue-based; settings: plasma; summary of the method: as §2
[22] = test system: Mus musculus; experiment: Effect on weight gain in ICR:Hsd (CD1) mouse at 0.5 mg/kg/day, po after 12 days relative to control; format: functional
Summary of the method: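 Mice (n = 9) were weighed daily, then given a daily oral gavage (5 mL/kg) of peptide at 100 µg/ml or water vehicle. Weight change from day 0 was expressed as mean ± SEM and compared with controls by Student's t-test.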

| Papp [1] | EC50 [2] | Efficacy [3] | EC50 [4] | Efficacy [5] | EC50 [6] | Efficacy [7] | EC50 [8] | Efficacy [9] | Structure (SMILES) | other results |
| --- | --- | --- | --- | --- | --- | --- | --- | --- | --- | --- |
| 2.05 ×10⁻⁶ cm/s | – | – | – | – | – | – | – | – | OC[C@@H](O)[C@@H](O)[C@H](O)[C@H](O)CO [MANNITOL] | – |
| 18.8 ×10⁻⁶ cm/s | 28 nM | 100% | 2 nM | 100% | 1260 nM | 100% | 4 nM | 100% | N=C(N)NCCC[C@@H]1NC(=O)[C@@H](Cc2ccccc2)NC(=O)[C@H](Cc2ccccc2)NC(=O)CCC(=O)NCCCN(CC(N)=O)C(=O)[C@H](Cc2c[nH]c3ccccc23)NC1=O (F[dF]RW[NGly(3-aminopropyl)]-NH2; linker N-5 via Suc) | – |
| 19 ×10⁻⁶ cm/s | 240 nM | 100% | 26 nM | 100% | 7750 nM | 100% | 5 nM | 100% | N=C(N)NCCC[C@@H]1NC(=O)[C@@H](Cc2ccccc2)NC(=O)[C@H](Cc2ccccc2)NC(=O)CCCCC(=O)NCCCN(CC(N)=O)C(=O)[C@H](Cc2c[nH]c3ccccc23)NC1=O (F[dF]RW[NGly(3-aminopropyl)]-NH2; linker N-5 via Adipoyl) | – |
| 21 ×10⁻⁶ cm/s | 120 nM | 100% | 20 nM | 100% | 1460 nM | 100% | 18 nM | 100% | N=C(N)NCCC[C@@H]1NC(=O)[C@@H](Cc2ccccc2)NC(=O)[C@H](Cc2ccccc2)NC(=O)CCCC(=O)NCCN(CC(N)=O)C(=O)[C@H](Cc2c[nH]c3ccccc23)NC1=O | – |
| – | 550 nM | 100% | 390 nM | 100% | 20500 nM | 100% | 150 nM | 100% | N=C(N)NCCC[C@@H]1NC(=O)[C@@H](Cc2ccccc2)NC(=O)[C@H](Cc2ccccc2)NC(=O)c2ccccc2C(=O)NCCN(CC(N)=O)C(=O)[C@H](Cc2c[nH]c3ccccc23)NC1=O | IC50 [10]: 100 nM |
| 25 ×10⁻⁶ cm/s | – | – | – | – | – | – | – | – | CC(C)NCC(O)COc1cccc2ccccc12 (stereo not given) [PROPRANOLOL] | – |

| Structure (SMILES) | Papp [1] | EC50 [2] | Efficacy [3] | EC50 [4] | Efficacy [5] | EC50 [6] | Efficacy [7] | EC50 [8] | Efficacy [9] | other results |
| --- | --- | --- | --- | --- | --- | --- | --- | --- | --- | --- |
| N=C(N)NCCC[C@H](NC(=O)[C@H](Cc1c[nH]c2ccccc12)NC(=O)CN)C(=O)N[C@H](Cc1ccccc1)C(=O)N[C@@H](Cc1ccccc1)C(=O)O | 12 ×10⁻⁶ cm/s | – | – | – | – | – | – | – | – | – |
| N=C(N)NCCC[C@@H]1NC(=O)[C@@H](Cc2ccccc2)NC(=O)[C@H](Cc2ccccc2)NC(=O)CCC(=O)NCCN(CC(N)=O)C(=O)[C@H](Cc2c[nH]c3ccccc23)NC1=O (F[dF]RW[N(2-Aminoethyl)Gly]-NH2; linker N-5 via Suc) | 17.8 ×10⁻⁶ cm/s | 64 nM | 100% | 7 nM | 100% | 770 nM | 100% | 4 nM | 100% | Tmax [11]: 5 min; concentration at 8 h [12]: 4700 ng/g; half-life [13]: > 105 min; AUC [14]: 416 ng·h/mL; Cmax [15]: 977 ng/mL; Vd [16]: 2.1 L/kg; Activity [17]: 46%; Tmax [18]: 37 min; F [19]: 8.5%; Cmax [20]: 202 ng/mL; half-life [21]: 100 min; Activity [22]: 2.8% |

Source: ChEMBL document CHEMBL1143862, “Backbone cyclic peptidomimetic melanocortin-4 receptor agonist as a novel orally administrated drug lead for treating obesity” (J Med Chem, 2008)
